Read-outs that look alike come from different tables or passages of the source. One block for each compound: values may come before it.
Columns and labels:
BRD4 = BRD4 (Homo sapiens, UniProt O60885); assay: Immunoblot of BRD4 degradation in MM.1S cells; format: cell-based; settings: for cellular degradation of BRD4, linker library: 16 h
Method in brief: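 MM.1S cells were treated with test compound for 16 h (24 h in the initial screen). For rescue, cells were pretreated 2 h with 10 μM KEAP1 inhibitor, 10 μM JQ1 or 1 μM MLN4924. Lysates in RIPA were BCA-normalised, run on 4–12% gels and blotted to PVDF with IRDye secondaries. BRD4 bands were quantified relative to β-actin. Two independent experiments.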

KEAP1 [1] = biological target: T1, KEAP1 (Homo sapiens, UniProt Q14145); assay: KEAP1-NRF2 displacement TR-FRET assay; format: binding
Target sequence in this assay (Q14145 321-609): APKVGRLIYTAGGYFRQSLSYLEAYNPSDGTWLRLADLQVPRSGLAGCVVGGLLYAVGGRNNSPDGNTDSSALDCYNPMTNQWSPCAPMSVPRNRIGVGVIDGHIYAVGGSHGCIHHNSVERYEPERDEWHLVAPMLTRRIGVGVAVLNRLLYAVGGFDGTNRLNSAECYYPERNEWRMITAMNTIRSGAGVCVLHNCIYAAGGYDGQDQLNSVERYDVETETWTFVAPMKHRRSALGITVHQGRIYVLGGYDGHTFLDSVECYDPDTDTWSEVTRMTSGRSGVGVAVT

KEAP1-BRD4BD2 = KEAP1-BRD4BD2 (Homo sapiens, UniProt O60885+Q14145); assay: KEAP1-BRD4BD2 dimerization TR-FRET assay; format: biochemical
Sequence of KEAP1-BRD4BD2 (Q14145 321-609 limits assumed, other chains not shown): as the sequence (Q14145 321-609) above
Method in brief: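 TR-FRET mix: 200 nM biotinylated human BRD4BD2, 200 nM Alexa Fluor 647-labelled human KEAP1 (residues 321–609, insect-cell expressed, SpyCatcher-labelled) and 2 nM Eu-streptavidin. Buffer was 50 mM Tris pH 8.0, 200 mM NaCl, 0.1% Pluronic F-68, 0.5% BSA and 1 mM TCEP; compound was titrated. After 15 min at room temperature, excitation was 337 nm and the 665/620 nm ratio was read over thirty 200-s cycles. Mean ± SD of ≥3 technical replicates; two independent experiments.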

KEAP1 [2] = biological target: T1, KEAP1; assay: Immunoblot of KEAP1 degradation in WT and CRBN−/− MM.1S cells; format: cell-based; settings: for KEAP1 degradation in CRBN knockout cells: CRBN−/− MM.1S cells; for KEAP1 degradation in CRBN knockout cells / KEAP1 degradation in wildtype cells: 5 μM, 2-hour treatment; for KEAP1 degradation: MM.1S cells; for KEAP1 degradation in wildtype cells: wildtype MM.1S cells
Target sequence in this assay (Q14145 whole entry): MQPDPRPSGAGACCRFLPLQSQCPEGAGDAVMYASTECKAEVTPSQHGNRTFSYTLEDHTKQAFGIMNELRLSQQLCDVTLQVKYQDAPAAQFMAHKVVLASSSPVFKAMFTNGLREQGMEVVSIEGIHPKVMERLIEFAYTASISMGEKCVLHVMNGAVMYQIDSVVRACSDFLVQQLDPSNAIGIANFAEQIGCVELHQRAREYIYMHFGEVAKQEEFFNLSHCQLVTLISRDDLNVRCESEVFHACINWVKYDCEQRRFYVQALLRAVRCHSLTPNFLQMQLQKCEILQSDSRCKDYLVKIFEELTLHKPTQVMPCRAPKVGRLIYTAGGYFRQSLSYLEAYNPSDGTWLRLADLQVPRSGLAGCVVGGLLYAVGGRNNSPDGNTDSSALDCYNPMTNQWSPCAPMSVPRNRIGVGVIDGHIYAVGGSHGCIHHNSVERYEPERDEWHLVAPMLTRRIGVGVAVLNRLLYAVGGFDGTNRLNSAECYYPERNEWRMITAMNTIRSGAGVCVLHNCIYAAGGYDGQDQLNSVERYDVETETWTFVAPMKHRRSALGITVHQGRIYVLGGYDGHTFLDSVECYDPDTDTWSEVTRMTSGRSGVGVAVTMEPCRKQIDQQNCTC

CRBN = CRBN (Homo sapiens, UniProt Q96SW2); assay: Immunoblot of CRBN in MM.1S cells; format: cell-based
Sequence of CRBN (Q96SW2 whole entry): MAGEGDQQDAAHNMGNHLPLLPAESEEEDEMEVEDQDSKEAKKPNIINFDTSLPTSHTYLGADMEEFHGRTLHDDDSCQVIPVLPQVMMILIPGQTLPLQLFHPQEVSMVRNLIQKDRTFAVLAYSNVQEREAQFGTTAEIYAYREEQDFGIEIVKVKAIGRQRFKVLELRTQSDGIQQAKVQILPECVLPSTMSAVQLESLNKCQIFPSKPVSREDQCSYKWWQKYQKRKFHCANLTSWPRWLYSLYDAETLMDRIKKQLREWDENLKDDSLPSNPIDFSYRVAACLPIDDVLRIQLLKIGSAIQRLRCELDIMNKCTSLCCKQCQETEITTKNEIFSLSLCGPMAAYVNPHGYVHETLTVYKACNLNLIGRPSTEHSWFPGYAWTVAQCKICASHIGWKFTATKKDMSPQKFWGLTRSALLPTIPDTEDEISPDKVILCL

OVCAR8 cells = assay: Proteomics profiling of KEAP1-CRBN PROTACs; format: cell-based, human; settings: legend: MM.1S cells, 5 h, 5 μM
MM.1S cells = assay: Antiproliferation assay; format: cell-based; settings: Homo sapiens, MM1.S, 72 h, read-out: anti-proliferative effect
Method in brief: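 MM.1S cells (RPMI, 10% FBS, 1% Pen/Strep, 37°C, 5% CO2) seeded at 10000 cells/well and grown 12 h, then exposed to test compound for 72 h. Viability read by CellTiter-Glo luminescence. Dose-response curves fitted by non-linear regression. Mean ± SEM of three technical replicates; representative of two independent experiments.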

- KEAP1 degradation in CRBN knockout cells (KEAP1 [2]): not CRBN^−/− MM.1S cells
- KEAP1 degradation (KEAP1 [2]): rapid degradation of KEAP1
- KEAP1 degradation in wildtype cells (KEAP1 [2]): observed KEAP1 degradation
- effect on CRBN (CRBN): spared CRBN
SMILES: COc1cc([C@@H](CC(=O)O)c2ccc(C)c(CN3C[C@@H](C)Oc4cc(CCCCCCNC(=O)COc5cc6c7c(cccc7c5)C(=O)N(C5CCC(=O)NC5=O)C6=O)ccc4S3(=O)=O)c2)cc2nnn(C)c12 (stereo partly drawn) [NJH-04–087, (3S)-3-(3-(((4R)-7-(6-(2-((2-(2,6-dioxopiperidin-3-yl)-1,3-dioxo-2,3-dihydro-1H-benzo[de]isoquinolin-5-yl)oxy)acetamido)hexyl)-4-methyl-1,1-dioxido-3,4-dihydro-2H-benzo[b][1,4,5]oxathiazepin-2-yl)methyl)-4-methylphenyl)-3-(7-methoxy-1-methyl-1H-benzo[d][1,2,3]triazol-5-yl)propanoic acid]
- selectivity of degradation across the proteome (OVCAR8 cells): selective for inducing degradation of KEAP1 across the proteome and does not degrade any zinc finger proteins

- KEAP1 degradation, negative control (KEAP1 [2]; WT MM.1S cells, 4 h): did not induce KEAP1 degradation
SMILES: COc1cc([C@@H](CC(=O)O)c2ccc(C)c(CN3C[C@@H](C)Oc4cc(CCCCCCNC(=O)COc5cc6c7c(cccc7c5)C(=O)N(C5CCC(=O)N(C)C5=O)C6=O)ccc4S3(=O)=O)c2)cc2nnn(C)c12 (stereo partly drawn) [NJH-04–202, (3S)-3-(7-methoxy-1-methyl-1H-benzo[d][1,2,3]triazol-5-yl)-3-(4-methyl-3-(((4R)-4-methyl-7-(6-(2-((2-(1-methyl-2,6-dioxopiperidin-3-yl)-1,3-dioxo-2,3-dihydro-1H-benzo[de]isoquinolin-5-yl)oxy)acetamido)hexyl)-1,1-dioxido-3,4-dihydro-2H-benzo[b][1,4,5]oxathiazepin-2-yl)methyl)phenyl)propanoic acid]

- KEAP1 degradation in CRBN knockout cells (KEAP1 [2]): not CRBN^−/− MM.1S cells
- KEAP1 degradation (KEAP1 [2]): rapid degradation of KEAP1
- KEAP1 degradation in wildtype cells (KEAP1 [2]): observed KEAP1 degradation
- effect on CRBN (CRBN): spared CRBN
SMILES: COc1cc([C@@H](CC(=O)O)c2ccc(C)c(CN3C[C@@H](C)Oc4cc(CCCCCCNC(=O)COc5cccc6c5C(=O)N(C5CCC(=O)NC5=O)C6=O)ccc4S3(=O)=O)c2)cc2nnn(C)c12 (stereo partly drawn) [NJH-04–086, (3S)-3-(3-(((4R)-7-(6-(2-((2-(2,6-dioxopiperidin-3-yl)-1,3-dioxoisoindolin-4-yl)oxy)acetamido)hexyl)-4-methyl-1,1-dioxido-3,4-dihydro-2H-benzo[b][1,4,5]oxathiazepin-2-yl)methyl)-4-methylphenyl)-3-(7-methoxy-1-methyl-1H-benzo[d][1,2,3]triazol-5-yl)propanoic acid]
- selectivity of degradation across the proteome (OVCAR8 cells): clear degradation of KEAP1 and a few zinc finger proteins

- KEAP1 binding / engagement in TR-FRET Nrf2 peptide displacement assay (KEAP1 [1]): did not bind KEAP1
- activity at prolonged timepoints (BRD4): inactive even at prolonged timepoints
- BRD4 degradation, negative control (BRD4; MM.1S cells, 16-hour treatment at 0.1, 1, and 10 μM): did not result in degradation of BRD4
- IC50 (MM.1S cells): > 10000 nM
SMILES: CCOC(=O)C[C@@H](c1ccc(C)c(CN2C[C@@H](C)Oc3cc(CCCCCCNC(=O)C[C@@H]4N=C(c5ccc(Cl)cc5)c5c(sc(C)c5C)-n5c(C)nnc54)ccc3S2(=O)=O)c1)c1cc(OC)c2c(c1)nnn2C [NJH-05–146, Ethyl (S)-3-(3-(((R)-7-(6-(2-((S)-4-(4-chlorophenyl)-2,3,9-trimethyl-6H-thieno[3,2-f][1,2,4]triazolo[4,3-a][1,4]diazepin-6-yl)acetamido)hexyl)-4-methyl-1,1-dioxido-3,4-dihydro-2H-benzo[b][1,4,5]oxathiazepin-2-yl)methyl)-4-methylphenyl)-3-(7-methoxy-1-methyl-1H-benzo[d][1,2,3]triazol-5-yl)propanoate]

Continued, compound first:

SMILES: COc1cc([C@@H](CC(=O)O)c2ccc(C)c(CN3C[C@@H](C)Oc4cc(CCCOCCNC(=O)C[C@@H]5N=C(c6ccc(Cl)cc6)c6c(sc(C)c6C)-n6c(C)nnc65)ccc4S3(=O)=O)c2)cc2nnn(C)c12 [NJH-05–141, (S)-3-(3-(((R)-7-(3-(2-(2-((S)-4-(4-chlorophenyl)-2,3,9-trimethyl-6H-thieno[3,2-f][1,2,4]triazolo[4,3-a][1,4]diazepin-6-yl)acetamido)ethoxy)propyl)-4-methyl-1,1-dioxido-3,4-dihydro-2H-benzo[b][1,4,5]oxathiazepin-2-yl)methyl)-4-methylphenyl)-3-(7-methoxy-1-methyl-1H-benzo[d][1,2,3]triazol-5-yl)propanoic acid]
- cellular degradation of BRD4, linker library (BRD4; MM.1S cells): showed cellular degradation of BRD4 to a similar level to DGY-06–177-pk2

SMILES: COc1cc(C(CC(=O)O)c2ccc(C)c(CN3C[C@@H](C)Oc4cc(CCCCCCNC(=O)C[C@@H]5N=C(c6ccc(Cl)cc6)c6c(sc(C)c6C)-n6c(C)nnc65)ccc4S3(=O)=O)c2)cc2nnn(C)c12 (mixture of isomers) [DGY-06–177, 3-(3-(((R)-7-(6-(2-((S)-4-(4-chlorophenyl)-2,3,9-trimethyl-6H-thieno[3,2-f][1,2,4]triazolo[4,3-a][1,4]diazepin-6-yl)acetamido)hexyl)-4-methyl-1,1-dioxido-3,4-dihydro-2H-benzo[b][1,4,5]oxathiazepin-2-yl)methyl)-4-methylphenyl)-3-(7-methoxy-1-methyl-1H-benzo[d][1,2,3]triazol-5-yl)propanoic acid]
- IC50 (KEAP1 [1]): 145 nM
- concentration at which KEAP1-BRD4BD2 dimerization is promoted (KEAP1-BRD4BD2): approximately 100 nM
- concentration at which hook effect is exhibited (BRD4; MM.1S cells, 24 h): 5 µM
- concentration of maximal BRD4 degradation (BRD4; MM.1S cells, 24 h): 1 µM

SMILES: COc1cc([C@@H](CC(=O)O)c2ccc(C)c(CN3C[C@@H](C)Oc4cc(CCCCNC(=O)C[C@@H]5N=C(c6ccc(Cl)cc6)c6c(sc(C)c6C)-n6c(C)nnc65)ccc4S3(=O)=O)c2)cc2nnn(C)c12 [NJH-05–138, (S)-3-(3-(((R)-7-(4-(2-((S)-4-(4-chlorophenyl)-2,3,9-trimethyl-6H-thieno[3,2-f][1,2,4]triazolo[4,3-a][1,4]diazepin-6-yl)acetamido)butyl)-4-methyl-1,1-dioxido-3,4-dihydro-2H-benzo[b][1,4,5]oxathiazepin-2-yl)methyl)-4-methylphenyl)-3-(7-methoxy-1-methyl-1H-benzo[d][1,2,3]triazol-5-yl)propanoic acid]
- cellular degradation of BRD4, linker library (BRD4; MM.1S cells): showed cellular degradation of BRD4 to a similar level to DGY-06–177-pk2

SMILES: COc1cc(C(CC(=O)O)c2ccc(C)c(CN(C)S(=O)(=O)c3ccc(OCCCCCCNC(=O)C[C@@H]4N=C(c5ccc(Cl)cc5)c5c(sc(C)c5C)-n5c(C)nnc54)cc3)c2)cc2nnn(C)c12 (stereo partly drawn) [DGY-05–089, 3-(3-(((4-((6-(2-((S)-4-(4-chlorophenyl)-2,3,9-trimethyl-6H-thieno[3,2-f][1,2,4]triazolo[4,3-a][1,4]diazepin-6-yl)acetamido)hexyl)oxy)-N-methylphenyl)sulfonamido)methyl)-4-methylphenyl)-3-(7-methoxy-1-methyl-1H-benzo[d][1,2,3]triazol-5-yl)propanoic acid]
- IC50 (KEAP1 [1]; read-out: IC50, KEAP1-NRF2 TR-FRET displacement): 147 nM
- KEAP1-BRD4BD2 ternary complex formation / dimerization (KEAP1-BRD4BD2): did not induce ternary complex formation
- BRD4 degradation (BRD4; MM.1S cells, 24 h): failed to degrade BRD4

SMILES: COc1cc([C@H](CC(=O)O)c2ccc(C)c(CN3C[C@@H](C)Oc4cc(CCCCCCNC(=O)C[C@@H]5N=C(c6ccc(Cl)cc6)c6c(sc(C)c6C)-n6c(C)nnc65)ccc4S3(=O)=O)c2)cc2nnn(C)c12 [DGY-06–177-pk1, (R)-3-(3-(((R)-7-(6-(2-((S)-4-(4-chlorophenyl)-2,3,9-trimethyl-6H-thieno[3,2-f][1,2,4]triazolo[4,3-a][1,4]diazepin-6-yl)acetamido)hexyl)-4-methyl-1,1-dioxido-3,4-dihydro-2H-benzo[b][1,4,5]oxathiazepin-2-yl)methyl)-4-methylphenyl)-3-(7-methoxy-1-methyl-1H-benzo[d][1,2,3]triazol-5-yl)propanoic acid]
- concentration at which KEAP1-BRD4BD2 dimerization is induced (KEAP1-BRD4BD2): ~ 10 μM

Reference: PMC9588736 (Cell chemical biology, 2022)
